# Experimental data pooled from the literature.
# Compare with care: the assays were run in different laboratories. pEC50: −log10 of the molar value.
# Observed: cell growth or viability
SMILES,cell line,method,tested at,time,measurement,value
O=C(Nc1ccccc1)Nc1ccc(Oc2nnc(-c3ccc(Cl)cc3)c3ccccc23)cc1,HepG2,MTT,0.625 µM,24 h,viability,5.31%
CNc1ncc2c(/C=C/C(=O)N3CCC(OC)CC3)nn(Cc3ccc(C)cc3)c2n1,OE33,resazurin,,5 days,pEC50,5.60
C=CC(=O)NC1CCN(c2ncc3ncnc(Nc4ccc(Oc5ccc6c(c5)ncn6C)c(C)c4)c3n2)CC1,NCI-H292,,,,pEC50,7.08
CC(C)(C)c1cnc(CSc2cnc(NC(=O)C3CCN(CCCCCCCCSc4cccc5c4C(=O)N(C4CCC(=O)NC4=O)C5=O)CC3)s2)o1 (stereo not shown),HH,CCK-8,10 nM,,viability,98.2%
S=C(Nc1ccccc1)Nc1ccc(Oc2nnc(-c3ccc(Cl)cc3)c3ccccc23)cc1,HepG2,MTT,10 µM,,cell death,97.2%
CNc1ncc2c(/C=C/C(=O)N3CCC(CCO)CC3)nn(CC3CCCC3)c2n1,OE33,resazurin,,5 days,pEC50,< 4.52
CC(C)(C)c1cnc(CSc2cnc(NC(=O)C3CCN(C(=O)COCCOCCSc4cccc5c4C(=O)N(C4CCC(=O)NC4=O)C5=O)CC3)s2)o1 (stereo not shown),HH,CCK-8,0.1 µM,,viability,100%
O=C(Nc1ccc(Oc2nnc(-c3ccc(Cl)cc3)c3ccccc23)cc1)c1ccccc1,HepG2,MTT,0.312 µM,,cell death,67.5%
CC(C)(C)c1cnc(CSc2cnc(NC(=O)C3CCN(CCCCSc4cccc5c4C(=O)N(C4CCC(=O)NC4=O)C5=O)CC3)s2)o1 (stereo not shown),HH,CCK-8,50 nM,,viability,96.8%
CNc1ncc2c(/C=C/C(=O)N3CCC(N(C)C)CC3)nn(CC3CCCC3)c2n1,OE33,resazurin,,5 days,pEC50,4.83
CC(=NNC(=O)c1ccccc1)c1ccc(Nc2nnc(-c3ccc(Cl)cc3)c3ccccc23)cc1,HepG2,MTT,2.5 µM,,cell death,95.8%
CC(C)(C)c1cnc(CSc2cnc(NC(=O)C3CCN(CCCCCCCCSc4cccc5c4CN(C4CCC(=O)NC4=O)C5=O)CC3)s2)o1 (stereo not shown),HH,CCK-8,50 nM,,viability,90.8%
Nc1ncnc2c1c(/C=C/C(=O)O)nn2CC1CCCC1,OE33,resazurin,,5 days,pEC50,< 4.52
